This note sets out measurements from ChEMBL document CHEMBL4477194, “Royal Jelly Constituents Increase the Expression of Extracellular Superoxide Dismutase through Histone Acetylation in Monocytic THP-1 Cells” (J Nat Prod, 2016).

Assay [1] has as its system THP-1. Description: Effect on HDAC10 mRNA expression in human THP1 cells at 1 mM after 24 hrs by RT-PCR method. The format is functional, cell-based. Put shortly:
(§1)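 THP-1 cells in RPMI 1640 with 10% heat-inactivated FCS, 37 °C, 5% CO2. Seeded 2.0 × 10^6 cells per 3.5 cm dish and treated 24 h, at 1 mM for the 1 mM lines and 100 μM for the 100 μM lines. RNA extracted in TRIzol, then real-time RT-PCR normalized to 18S rRNA. Means ± SD of three independent experiments; ANOVA with Bonferroni post hoc.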

Assay [2] concerns THP-1. Description: Effect on HDAC4 mRNA expression in human THP1 cells at 1 mM after 24 hrs by RT-PCR method. The format is functional, cell-based. In a few lines: as §1
Assay [3] concerns THP-1. Description: Effect on Cu/Zn SOD mRNA expression in human THP1 cells at 1 mM after 24 hrs by RT-PCR method. The format is functional, cell-based. In a few lines:
(§2)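 THP-1 cells (RPMI 1640, 10% heat-inactivated FCS, 37 °C, 5% CO2) were seeded at 2.0 × 10^6 cells/dish and treated for 24 h. Cells were washed with cold PBS and lysed in TRIzol, then analysed by real-time RT-PCR normalized to 18S rRNA. Values are mean ± SD of three independent experiments, with ANOVA and Bonferroni tests.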

The test system of assay [4] is THP-1. Description: Upregulation of Mn SOD mRNA expression in human THP1 cells at 1 mM after 24 hrs by RT-PCR method. The format is functional, cell-based. In a few lines: as §2
Assay [5] relates to THP-1. Description: Effect on HDAC5 mRNA expression in human THP1 cells at 1 mM after 24 hrs by RT-PCR method. The format is functional, cell-based. Put shortly: as §1
Assay [6] addresses Histone deacetylase 1 (Homo sapiens) (UniProt Q13547). Description: Inhibition of HDAC1 in human THP1 cells assessed as increase in histone H3 acetylation level at 1 mM after 12 hrs by Western blot analysis relative to control. The format is cell-based. Put shortly: (§3)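 After 12 h treatment, THP-1 whole-cell extracts (20 μg protein) were run on 12% SDS-PAGE and transferred to PVDF. Membranes were blocked with 1% BSA in PBS and probed with anti-acetyl histone H3 or H4 primary antibodies (1:1000), then a biotin-conjugated secondary antibody (1:1000). Histone loading was checked by Coomassie staining.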

The test system of assay [7] is THP-1. Description: Effect on HDAC6 mRNA expression in human THP1 cells at 1 mM after 24 hrs by RT-PCR method. The format is functional, cell-based. Put shortly: as §1
The species named for assay [8] is Homo sapiens. Description: Upregulation of HDAC1 inhibition/ERK signalling activation-mediated extracellular SOD mRNA expression in human THP1 cells at 1 mM after 24 hrs by RT-PCR method. The format is cell-based. Put shortly:
as §2

In assay [9] the test system is THP-1. Description: Effect on HDAC8 mRNA expression in human THP1 cells at 1 mM after 24 hrs by RT-PCR method. The format is functional, cell-based. Put shortly: as §1
For assay [10], the system named is THP-1. Description: Effect on HDAC9 mRNA expression in human THP1 cells at 1 mM after 24 hrs by RT-PCR method. The format is functional, cell-based. Put shortly: as §1
Assay [11] has as its target Histone deacetylase (Homo sapiens) (UniProt Q13547+O15379+Q9UBN7+Q92769+Q9UQL6+Q8WUI4+Q9BY41+Q96DB2+P56524+Q9UKV0+Q969S8). Description: Inhibition of HDAC activity in human THP1 cells at 1 mM preincubated for 1 hr followed by substrate addition measured after 2 hrs by fluorescence assay relative to control. The format is cell-based. Put shortly:
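This is a cell-based HDAC assay. THP-1 cells at 5.0 × 10^4 cells/well were treated for 1 h, then HDAC substrate was added for 2 h at 37 °C. Lysis/developer solution followed for 15 min at 37 °C. Fluorescence was read at ex 365 nm / em 410–460 nm and compared with untreated cells; mean ± SD, n = 3 independent experiments.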

For assay [12], the system named is THP-1. Description: Effect on HDAC1 mRNA expression in human THP1 cells at 1 mM after 24 hrs by RT-PCR method. The format is functional, cell-based. Put shortly:
as §1

The subject of assay [13] is THP-1. Description: Effect on HDAC7 mRNA expression in human THP1 cells at 1 mM after 24 hrs by RT-PCR method. The format is functional, cell-based. In a few lines:
as §1

Assay [14] is filed under the species Homo sapiens. Description: Upregulation of HDAC1 inhibition/ERK signalling activation-mediated extracellular SOD protein expression in human THP1 cells at 1 mM after 24 hrs by ELISA. The format is cell-based. In a few lines:
(§4)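 EC-SOD protein content was measured by ELISA in THP-1 cells after 24 h treatment, with cells collected in PBS. Cells were cultured in RPMI 1640 with 10% heat-inactivated FCS at 37 °C and 5% CO2. Values are mean ± SD of three independent experiments, compared against untreated cells.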

Assay [15] deals with THP-1. Description: Effect on HDAC2 mRNA expression in human THP1 cells at 1 mM after 24 hrs by RT-PCR method. The format is functional, cell-based. In a few lines:
as §1

The target in assay [16] is Histone deacetylase 1 (Homo sapiens) (UniProt Q13547). Description: Upregulation of HDAC1 inhibition-mediated histone H4 acetylation-induced extracellular SOD expression in human THP1 cells at 1 mM after 12 hrs by chromatin immunoprecipitation method. The format is cell-based. In a few lines: (§5)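 THP-1 cells (5 × 10^6) treated 12 h, at 1 mM or 100 μM per line. Cross-linked with formaldehyde 5 min at room temperature and chromatin sonicated to 150–800 bp. Immunoprecipitated overnight on protein G beads and washed in RIPA I/II and TE. Eluted with RNase A and proteinase K. EC-SOD promoter binding expressed as % of input.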

The target is the same in assay [17]. Description: Inhibition of recombinant HDAC1 catalytic domain (unknown origin) using HDAC substrate at 1 mM preincubated for 1 hr followed by substrate addition measured after 30 mins by fluorescence assay relative to control. Put shortly:
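Recombinant HDAC1 was mixed with compound in assay buffer, and the reaction was started with HDAC substrate for 30 min at 37 °C in the dark. Developer was then added for 15 min at room temperature. Fluorescence was read at ex 365 nm / em 410–460 nm and compared with untreated control; mean ± SD of three independent experiments.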

Assay [18] concerns THP-1. Description: Effect on HDAC3 mRNA expression in human THP1 cells at 1 mM after 24 hrs by RT-PCR method. The format is functional, cell-based. Put shortly:
as §1

Assay [19] deals with Histone deacetylase 1 (Homo sapiens) (UniProt Q13547). Description: Inhibition of HDAC1 in human THP1 cells assessed as increase in histone H4 acetylation level at 1 mM after 12 hrs by Western blot analysis relative to control. The format is cell-based. In a few lines:
as §3

Assay [20] shares this target. Description: Upregulation of HDAC1 inhibition-mediated histone H3 acetylation-induced extracellular SOD expression in human THP1 cells at 1 mM after 12 hrs by chromatin immunoprecipitation method. The format is cell-based. In a few lines:
as §5

The species entered for assay [21] is Homo sapiens. Description: Upregulation of HDAC1 inhibition/ERK signalling activation-mediated extracellular SOD mRNA expression in human THP1 cells at 1 uM after 24 hrs by RT-PCR method. The format is cell-based. In a few lines:
as §2

Assay [22] is filed under the species Homo sapiens. Description: Upregulation of HDAC1 inhibition/ERK signalling activation-mediated extracellular SOD protein expression in human THP1 cells at 1 uM after 24 hrs by ELISA. The format is cell-based. In a few lines:
as §4

Active and inactive are the calls of the source. The rule behind the calls is not given here.

Sequence of Histone deacetylase 1 (Homo sapiens) (Q13547 whole entry): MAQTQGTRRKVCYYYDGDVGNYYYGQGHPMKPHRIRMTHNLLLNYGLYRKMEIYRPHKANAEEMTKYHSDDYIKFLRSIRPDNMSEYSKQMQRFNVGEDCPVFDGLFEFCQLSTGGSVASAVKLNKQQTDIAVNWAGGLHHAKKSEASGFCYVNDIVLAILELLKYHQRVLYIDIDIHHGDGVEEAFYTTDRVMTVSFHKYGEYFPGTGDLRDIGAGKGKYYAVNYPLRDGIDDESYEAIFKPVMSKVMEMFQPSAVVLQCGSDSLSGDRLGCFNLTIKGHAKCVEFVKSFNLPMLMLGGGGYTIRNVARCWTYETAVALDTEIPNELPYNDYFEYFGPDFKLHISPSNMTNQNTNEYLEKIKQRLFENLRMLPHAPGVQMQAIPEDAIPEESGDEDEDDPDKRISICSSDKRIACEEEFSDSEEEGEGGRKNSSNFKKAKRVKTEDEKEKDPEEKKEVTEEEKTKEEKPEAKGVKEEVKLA

With `O=C(O)CCCCCCCCCO`, the result in the assay on THP-1 [1], in the assay with THP-1 [2], with THP-1 [3], with THP-1 [4], in the assay with THP-1 [5] and in the assay with THP-1 [7] was inactive. Further, the outcome in the assay on THP-1 [9], in the assay with THP-1 [10], with THP-1 [12], in the assay on THP-1 [13], with THP-1 [15] and in the assay on THP-1 [18] was inactive. Besides, the result in assay [20] was inactive. Also, the fold change (FC) in [6] amounted to 1.33; in [19], 2.45. The result (in the assay filed under Homo sapiens [8]; in the assay filed under Homo sapiens [14]; in assay [16]) was Active. In addition, the inhibition in assay [11] was 20%; in assay [17], 50%.
Turning to `O=C(O)CCCCCCCCC(=O)O`, the outcome with THP-1 [1], with THP-1 [2], with THP-1 [3], in the assay with THP-1 [5], with THP-1 [7] and in the assay on THP-1 [9] was inactive. Besides, the result (in the assay with THP-1 [10]; in the assay with THP-1 [12]; in the assay with THP-1 [13]; in the assay on THP-1 [15]; in the assay on THP-1 [18]; in assay [20]) was inactive. Besides, the result (in the assay with THP-1 [4]; in the assay listed under Homo sapiens [8]; in the assay filed under Homo sapiens [14]; in assay [16]) was Active. For the same compound, the figures for the fold change (FC) in assay [6] and in assay [19] were 1.24 and 2.24, respectively. Also, the figures for the inhibition in assay [11] and in assay [17] were 20% and 50%, respectively.
Regarding `O=C(O)/C=C\CCCCCCCO`, the outcome with THP-1 [3] was inactive. Besides, the outcome in the assay with THP-1 [4], in the assay listed under Homo sapiens [8] and in the assay filed under Homo sapiens [14] was Active. The fold change (FC) worked out at 1.29 in assay [6] and 2.47 in assay [19]. In addition, the inhibition result in assay [11] is “Active”. Further, the inhibition in [17] is 50%.
Take `CC(/C=C/C(=O)NO)=C\[C@@H](C)C(=O)c1ccc(N(C)C)cc1`: the outcome in the assay listed under Homo sapiens [21] and in the assay listed under Homo sapiens [22] was Active.
